# Key:
# Enterobacter cloacae [1] = experiment: Antibacterial activity against Enterobacter cloacae 265A; assay type: functional
# [2] = Terminal half life in dogs at the dose of 60 mg/kg.; assay type: ADME, organism-based, Canis lupus familiaris; parameters: dose 60 mg/kg; conditions: dog, in vivo
# Summary of the method: (§1)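 Overnight-fasted female mongrel dogs with a Foley bladder catheter; bolus into the cephalic vein. Plasma and urine collected before dosing and over 24 h after. Antibacterial activity measured by microbiological assay.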
# Escherichia coli [3] = experiment: Antibacterial activity against Escherichia coli EC14; assay type: functional; conditions: Escherichia coli; read-out: MIC
# Streptococcus pyogenes = experiment: Antibacterial activity against Streptococcus pyogenes; assay type: functional
# Klebsiella pneumoniae [4] = experiment: Antibacterial activity against Klebsiella pneumoniae X26; assay type: functional; conditions: Klebsiella pneumoniae; read-out: MIC
# Pseudomonas aeruginosa [5] = experiment: Antibacterial activity against Pseudomonas aeruginosa X528; assay type: functional
# Streptococcus pneumoniae = experiment: Antibacterial activity against Streptococcus pneumoniae; assay type: functional
# Canis familiaris = experiment: Percent of dose in dogs urine at the dose of 60 mg/kg.; assay type: functional, Canis lupus familiaris; summary of the method: as §1
# Escherichia coli [6] = experiment: Antibacterial activity against Escherichia coli TEM; assay type: functional
# Pseudomonas aeruginosa [7] = experiment: Antibacterial activity against Pseudomonas aeruginosa PS18; assay type: functional
# Staphylococcus aureus [8] = experiment: Antibacterial activity against penicillin G resistance Staphylococcus aureus; assay type: functional
# Staphylococcus aureus [9] = experiment: Antibacterial activity against penicillin G susceptible Staphylococcus aureus; assay type: functional
# Cavia porcellus [10] = species on record: Cavia porcellus; experiment: In vitro relative anticholinergic potential in isolated guinea pig trachea; assay type: functional
# Summary of the method: (§2)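 Guinea pig trachea in Krebs' solution at 37.5 °C, 95% O2/5% CO2, pH 7.4, 2 g resting tension. Cumulative carbachol log dose-response curve (3-fold steps) run before and 30 min after adding antagonist at 1 mM. […] Tukey test on log2 dose ratios.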
# Enterococcus faecium = experiment: Antibacterial activity against Enterococcus faecium; assay type: functional; conditions: Enterococcus faecium; read-out: MIC
# Enterobacter cloacae [11] = experiment: Antibacterial activity against Enterobacter cloacae EB5; assay type: functional
# Klebsiella pneumoniae [12] = experiment: microbe, parasite or virus in culture; assay type: functional
# Serratia marcescens = experiment: Antibacterial activity against Serratia marcescens SE3; assay type: functional
# [13] = In vitro dose required for anticholinergic activity in isolated guinea pig trachea; assay type: functional
# Enterobacter cloacae [14] = experiment: In vitro relative hydrolysis rate against Enterobacter Ia; assay type: functional
# Summary of the method: (§3)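 Spectrophotometric hydrolysis at 265 nm, substrate exposed to partially purified cell-free β-lactamase preparations; rate expressed as percentage of the cephaloridine rate.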
# Escherichia coli [15] = experiment: In vivo efficacy against Escherichia coli infected mice treated at 1 hr and 5 hr post infection; assay type: functional
# Escherichia coli [16] = experiment: In vivo efficacy against Escherichia coli infections in mice; assay type: functional; conditions: Escherichia coli; read-out: MIC
# Staphylococcus aureus [17] = experiment: In vivo efficacy against Staphylococcus aureus infections in mice; assay type: functional
# Staphylococcus aureus [18] = experiment: In vivo efficacy against Staphylococcus aureus infected mice treated at 1 hr and 5 hr post infection; assay type: functional
# Pseudomonas aeruginosa [19] = experiment: In vivo efficacy against Pseudomonas aeruginosa infected mice treated at 1 hr and 5 hr post infection; assay type: functional
# Pseudomonas aeruginosa [20] = experiment: In vivo efficacy against Pseudomonas aeruginosa infections in mice; assay type: functional
# Pseudomonas aeruginosa [21] = experiment: In vitro relative hydrolysis rate against Pseudomonas Id; assay type: functional; summary of the method: as §3
# Staphylococcus aureus [22] = experiment: In vitro relative hydrolysis rate against Staphylococcus aureus; assay type: functional; summary of the method: as §3
# Klebsiella pneumoniae [23] = experiment: In vitro relative hydrolysis rate against Klebsiella IV; assay type: functional; summary of the method: as §3
# Escherichia coli [24] = experiment: In vitro relative hydrolysis rate against Escherichia coli IIIa; assay type: functional; summary of the method: as §3
# Cavia porcellus [25] = species on record: Cavia porcellus; experiment: In vitro relative anticholinergic activity in isolated guinea pig trachea; assay type: functional; conditions: read-out: pA2 (converted); summary of the method: as §2
# [26] = Enterobacter cloacae, read-out: MIC
# [27] = Streptococcus pyogenes, read-out: MIC
# [28] = Pseudomonas aeruginosa, read-out: MIC
# [29] = Streptococcus pneumoniae, read-out: MIC
# [30] = Escherichia coli, read-out: MIC
# [31] = Staphylococcus aureus, read-out: MIC
# [32] = Klebsiella pneumoniae, read-out: MIC
# [33] = Serratia marcescens, read-out: MIC
# [34] = Escherichia coli, read-out: ED50
# [35] = Staphylococcus aureus, read-out: ED50
# [36] = Pseudomonas aeruginosa, read-out: ED50
SMILES,MIC (Enterobacter cloacae [1]; [26]) [µg/mL],MIC (Escherichia coli [3]) [µg/mL],MIC (Streptococcus pyogenes; [27]) [ng/mL],MIC (Klebsiella pneumoniae [4]) [µg/mL],MIC (Pseudomonas aeruginosa [5]; [28]) [µg/mL],MIC (Streptococcus pneumoniae; [29]) [µg/mL],MIC (Escherichia coli [6]; [30]) [µg/mL],MIC (Pseudomonas aeruginosa [7]; [28]) [µg/mL],MIC (Staphylococcus aureus [8]; [31]) [µg/mL],MIC (Staphylococcus aureus [9]; [31]) [µg/mL],MIC (Enterococcus faecium) [µg/mL],MIC (Enterobacter cloacae [11]; [26]) [µg/mL],MIC (Klebsiella pneumoniae [12]; [32]) [µg/mL],MIC (Serratia marcescens; [33]) [µg/mL],Hydrolysis rate (Enterobacter cloacae [14]),MIC (Escherichia coli [16]) [µg/mL],Hydrolysis rate (Pseudomonas aeruginosa [21]),Hydrolysis rate (Staphylococcus aureus [22]),Hydrolysis rate (Klebsiella pneumoniae [23]),Hydrolysis rate (Escherichia coli [24]),also measured
CO/N=C(\C(=O)N[C@@H]1C(=O)N2C(C(=O)[O-])=C(C[n+]3ccc4sc(C(=O)O)cc4c3)CS[C@H]12)c1csc(N)n1,32,< 0.008,< 8,< 0.008,2,< 0.008,0.03,8,16,2,> 128,0.06,4,0.06,,,,,,,half-life [2]: 90 min; Percent of dose recovered in urine (Canis familiaris): 98%; RAP (Cavia porcellus [10]): 2; Dose ratio [13]: 1.52
CO/N=C(\C(=O)N[C@@H]1C(=O)N2C(C(=O)[O-])=C(C[n+]3cccc4sccc43)CS[C@H]12)c1csc(N)n1,4,0.06,15,0.03,2,0.03,0.06,4,4,0.5,128,0.25,1,0.125,0.2,0.03,0.2,6.2,0.7,0.2,ED50 (Escherichia coli [15]; [34]): 0.04 mg/kg; MIC (Staphylococcus aureus [17]; [31]): 1 µg/mL; ED50 (Staphylococcus aureus [18]; [35]): 0.6 mg/kg; ED50 (Pseudomonas aeruginosa [19]; [36]): 9.3 mg/kg; MIC (Pseudomonas aeruginosa [20]; [28]): 2 µg/mL
CO/N=C(\C(=O)N[C@@H]1C(=O)N2C(C(=O)[O-])=C(C[n+]3ccc4sc(C)nc4c3)CS[C@H]12)c1csc(N)n1,2,0.015,8,,4,0.015,,8,2,2,128,,2,0.125,,,,,,,Kb (Cavia porcellus [25]): 603 µM; RAP (Cavia porcellus [10]): 7
CO/N=C(\C(=O)N[C@@H]1C(=O)N2C(C(=O)[O-])=C(C[n+]3cccc4c(N)cccc43)CS[C@H]12)c1csc(N)n1,8,0.015,< 8,0.015,2,0.015,0.015,2,2,1,128,0.06,2,0.06,1.1,0.03,0.6,0.2,6.8,0.7,ED50 (Escherichia coli [15]; [34]): < 0.03 mg/kg; MIC (Staphylococcus aureus [17]; [31]): 0.5 µg/mL; ED50 (Staphylococcus aureus [18]; [35]): 0.2 mg/kg; ED50 (Pseudomonas aeruginosa [19]; [36]): 6 mg/kg; MIC (Pseudomonas aeruginosa [20]; [28]): 2 µg/mL
CO/N=C(\C(=O)N[C@@H]1C(=O)N2C(C(=O)[O-])=C(C[n+]3ccc(CC(=O)NO)cc3)CS[C@H]12)c1csc(N)n1 (stereo in doubt; 9),,0.03,,0.03,,,,,,,128,,,,0.2,0.03,0.1,6.9,1.2,0.1,MIC (Enterobacter cloacae [1]): 32 µg/mL; ED50 (Escherichia coli [15]): <0.3 mg/kg; MIC (Streptococcus pyogenes): 30 ng/mL; MIC (Pseudomonas aeruginosa [5]): 8 µg/mL; MIC (Staphylococcus aureus [17]): 1 µg/mL; ED50 (Staphylococcus aureus [18]): 1 mg/kg; MIC (Streptococcus pneumoniae): 0.03 µg/mL; ED50 (Pseudomonas aeruginosa [19]): 39 mg/kg; MIC (Escherichia coli [6]): 0.03 µg/mL; MIC (Pseudomonas aeruginosa [7]): 4 µg/mL; MIC (Pseudomonas aeruginosa [20]): 16 µg/mL; MIC (Staphylococcus aureus [8]): 4 µg/mL; MIC (Staphylococcus aureus [9]): 2 µg/mL; MIC (Enterobacter cloacae [11]): 0.25 µg/mL; MIC (Klebsiella pneumoniae [12]): 4 µg/mL; MIC (Serratia marcescens): 0.125 µg/mL
CO/N=C(\C(=O)N[C@@H]1C(=O)N2C(C(=O)[O-])=C(C[n+]3ccc4ccsc4c3)CS[C@H]12)c1csc(N)n1,8,0.015,< 8,0.015,2,< 0.008,0.03,4,4,1,> 128,0.06,4,0.03,0.7,< 0.008,0.4,7.1,6.9,0.2,ED50 (Escherichia coli [15]; [34]): 0.02 mg/kg; MIC (Staphylococcus aureus [17]; [31]): 1 µg/mL; ED50 (Staphylococcus aureus [18]; [35]): 0.4 mg/kg; ED50 (Pseudomonas aeruginosa [19]; [36]): 9.5 mg/kg; MIC (Pseudomonas aeruginosa [20]; [28]): 4 µg/mL

# From ChEMBL document CHEMBL1124865, “Synthesis and biological evaluation of a series of parenteral 3'-quaternary ammonium cephalosporins” (J Med Chem, 1990)
